Test results: ChEMBL document CHEMBL4665666, “Discovery and characterization of trypanocidal cysteine protease inhibitors from the 'malaria box'” (Eur J Med Chem, 2019)

Assays:
[1] = target: Rhodesain (Trypanosoma brucei rhodesiense) (UniProt Q95PM0); assay: Inhibition of recombinant Trypanosoma brucei rhodesain expressed in Pichia pastoris at 5 uM using Z-FR-AMC as substrate and measured at 12 sec interval for 5 mins without preincubation by fluorimetric analysis relative to control
Method in brief: (§1)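 Recombinant rhodesain or cruzain (1 nM) in 0.1 M sodium acetate pH 5.5, 0.01% Triton X-100, 1 mM β-mercaptoethanol. Compound at a single concentration, either without or after 10 min enzyme pre-incubation. Inhibition is relative to DMSO, with E-64 as positive control. Done in duplicate (primary screen) or triplicate.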

[2] = target: Rhodesain (Trypanosoma brucei rhodesiense) (UniProt Q95PM0); assay: Inhibition of recombinant Trypanosoma brucei rhodesain expressed in Pichia pastoris at 5 uM using Z-FR-AMC as substrate preincubated for 10 mins followed by substrate addition and measured at 12 sec interval for 5 mins by fluorimetric analysis relative to control; conditions: time 15.0 min; method in brief: as §1
[3] = system: Trypanosoma brucei brucei; assay: Trypanocidal activity against Trypanosoma brucei brucei Squib 427 assessed as reduction in parasite viability; type: functional, organism-based
[4] = target: Rhodesain (Trypanosoma brucei rhodesiense) (UniProt Q95PM0); assay: Inhibition of recombinant Trypanosoma brucei rhodesain expressed in Pichia pastoris at 10 uM using Z-FR-AMC as substrate and measured at 12 sec interval for 5 mins without preincubation by fluorimetric analysis relative to control
Method in brief: as §1, with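 “pre-incubation. Z-FR-AMC 2.5 µM, read at 340/440 nm every 12 s for 5 min.” for “pre-incubation.”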

[5] = target: Cruzipain (Trypanosoma cruzi) (UniProt P25779); assay: Inhibition of recombinant Trypanosoma cruzi cruzain at 100 uM using Z-FR-AMC as substrate and measured at 12 sec interval for 5 mins without preincubation by fluorimetric analysis relative to control
Cruzipain (Trypanosoma cruzi), sequence (P25779 123-467 limits assumed): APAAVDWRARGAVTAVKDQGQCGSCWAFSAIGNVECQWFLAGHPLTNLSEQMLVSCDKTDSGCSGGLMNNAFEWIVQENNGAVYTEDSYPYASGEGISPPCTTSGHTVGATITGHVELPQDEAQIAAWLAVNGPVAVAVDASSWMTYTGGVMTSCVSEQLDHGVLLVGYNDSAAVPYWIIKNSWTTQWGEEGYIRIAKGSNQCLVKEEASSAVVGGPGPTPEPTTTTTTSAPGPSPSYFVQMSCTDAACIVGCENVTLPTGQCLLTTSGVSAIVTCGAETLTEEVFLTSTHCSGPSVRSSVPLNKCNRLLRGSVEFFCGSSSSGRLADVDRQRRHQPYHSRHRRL
Method in brief: as §1, with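 “pre-incubation. Z-FR-AMC 2.5 µM, read at 340/440 nm every 12 s for 5 min.” for “pre-incubation.”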

[6] = target: Cruzipain (Trypanosoma cruzi) (UniProt P25779); assay: Inhibition of recombinant Trypanosoma cruzi cruzain at 10 uM using Z-FR-AMC as substrate preincubated for 10 mins followed by substrate addition and measured at 12 sec interval for 5 mins by fluorimetric analysis relative to control; conditions: time 15.0 min
Method in brief: as §1, with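 “pre-incubation. Z-FR-AMC 2.5 µM, read at 340/440 nm every 12 s for 5 min.” for “pre-incubation.”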

[7] = target: Rhodesain (Trypanosoma brucei rhodesiense) (UniProt Q95PM0); assay: Inhibition of recombinant Trypanosoma brucei rhodesain expressed in Pichia pastoris at 100 uM using Z-FR-AMC as substrate preincubated for 10 mins followed by substrate addition and measured at 12 sec interval for 5 mins by fluorimetric analysis relative to control; conditions: time 15.0 min
Method in brief: (§2)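 Run with no pre-incubation or with 10 min enzyme-compound pre-incubation. Fluorescence read at 340/440 nm. Concentration was set by solubility under assay conditions. Inhibition is against DMSO, with E-64 as positive control; triplicate.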

[8] = target: Cruzipain (Trypanosoma cruzi) (UniProt P25779); assay: Inhibition of recombinant Trypanosoma cruzi cruzain at 5 uM using Z-FR-AMC as substrate and measured at 12 sec interval for 5 mins without preincubation by fluorimetric analysis relative to control; method in brief: as §1
[9] = target: Rhodesain (Trypanosoma brucei rhodesiense) (UniProt Q95PM0); assay: Inhibition of recombinant Trypanosoma brucei rhodesain expressed in Pichia pastoris at 10 uM using Z-FR-AMC as substrate preincubated for 10 mins followed by substrate addition and measured at 12 sec interval for 5 mins by fluorimetric analysis relative to control; conditions: time 15.0 min
Method in brief: as §1, with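 “pre-incubation. Z-FR-AMC 2.5 µM, read at 340/440 nm every 12 s for 5 min.” for “pre-incubation.”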

[10] = target: Cruzipain (Trypanosoma cruzi) (UniProt P25779); assay: Inhibition of recombinant Trypanosoma cruzi cruzain at 5 uM using Z-FR-AMC as substrate preincubated for 10 mins followed by substrate addition and measured at 12 sec interval for 5 mins by fluorimetric analysis relative to control; conditions: time 15.0 min; method in brief: as §1
[11] = target: Cruzipain (Trypanosoma cruzi) (UniProt P25779); assay: Inhibition of recombinant Trypanosoma cruzi cruzain at 10 uM using Z-FR-AMC as substrate and measured at 12 sec interval for 5 mins without preincubation by fluorimetric analysis relative to control
Method in brief: as §1, with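 “pre-incubation. Z-FR-AMC 2.5 µM, read at 340/440 nm every 12 s for 5 min.” for “pre-incubation.”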

[12] = target: Rhodesain (Trypanosoma brucei rhodesiense) (UniProt Q95PM0); assay: Inhibition of recombinant Trypanosoma brucei rhodesain expressed in Pichia pastoris at 100 uM using Z-FR-AMC as substrate and measured at 12 sec interval for 5 mins without preincubation by fluorimetric analysis relative to control; method in brief: as §2
[13] = target: Cruzipain (Trypanosoma cruzi) (UniProt P25779); assay: Inhibition of recombinant Trypanosoma cruzi cruzain at 100 uM using Z-FR-AMC as substrate preincubated for 10 mins followed by substrate addition and measured at 12 sec interval for 5 mins by fluorimetric analysis relative to control; conditions: time 15.0 min
Method in brief: as §1, with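 “pre-incubation. Z-FR-AMC 2.5 µM, read at 340/440 nm every 12 s for 5 min.” for “pre-incubation.”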

[14] = system: Schistosoma mansoni; assay: Inhibition of recombinant Schistosoma mansoni SmCB1 expressed in Pichia pastoris at 5 uM using Z-FR-AMC as substrate preincubated for 10 mins followed by substrate addition and measured at 23 sec interval for 30 mins by fluorimetric analysis relative to control
Method in brief: (§3)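 SmCB1 (recombinant, 8 nM) in 0.1 M sodium acetate pH 5.5 with 0.01% Triton X-100 and 4 mM β-mercaptoethanol. Compound at 5 µM, either not pre-incubated or pre-incubated 10 min with enzyme. Z-FR-AMC 20 µM, fluorescence 340/440 nm every 23 s for 30 min. Inhibition is versus DMSO, with E-64 control; each condition in duplicate.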

[15] = system: Schistosoma mansoni; assay: Inhibition of recombinant Schistosoma mansoni SmCB1 expressed in Pichia pastoris at 5 uM using Z-FR-AMC as substrate and measured at 23 sec interval for 30 mins without preincubation by fluorimetric analysis relative to control; method in brief: as §3
[16] = target: Cruzipain (Trypanosoma cruzi) (UniProt P25779); assay: Inhibition of recombinant Trypanosoma cruzi cruzain at 20 uM using Z-FR-AMC as substrate preincubated for 10 mins followed by substrate addition and measured at 12 sec interval for 5 mins by fluorimetric analysis relative to control; conditions: time 15.0 min
Method in brief: as §1, with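 “pre-incubation. Z-FR-AMC 2.5 µM, read at 340/440 nm every 12 s for 5 min.” for “pre-incubation.”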

[17] = target: Cruzipain (Trypanosoma cruzi) (UniProt P25779); assay: Inhibition of recombinant Trypanosoma cruzi cruzain at 20 uM using Z-FR-AMC as substrate and measured at 12 sec interval for 5 mins without preincubation by fluorimetric analysis relative to control
Method in brief: as §1, with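 “pre-incubation. Z-FR-AMC 2.5 µM, read at 340/440 nm every 12 s for 5 min.” for “pre-incubation.”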

[18] = target: Rhodesain (Trypanosoma brucei rhodesiense) (UniProt Q95PM0); assay: Inhibition of recombinant Trypanosoma brucei rhodesain expressed in Pichia pastoris at 20 uM using Z-FR-AMC as substrate and measured at 12 sec interval for 5 mins without preincubation by fluorimetric analysis relative to control; method in brief: as §2
[19] = target: Rhodesain (Trypanosoma brucei rhodesiense) (UniProt Q95PM0); assay: Inhibition of recombinant Trypanosoma brucei rhodesain expressed in Pichia pastoris at 20 uM using Z-FR-AMC as substrate preincubated for 10 mins followed by substrate addition and measured at 12 sec interval for 5 mins by fluorimetric analysis relative to control; conditions: time 15.0 min; method in brief: as §2
[20] = system: Trypanosoma brucei rhodesiense; assay: Trypanocidal activity against Trypanosoma brucei rhodesiense STI B900 assessed as reduction in parasite viability; type: functional, organism-based

Rhodesain (Trypanosoma brucei rhodesiense), sequence (Q95PM0 1-450): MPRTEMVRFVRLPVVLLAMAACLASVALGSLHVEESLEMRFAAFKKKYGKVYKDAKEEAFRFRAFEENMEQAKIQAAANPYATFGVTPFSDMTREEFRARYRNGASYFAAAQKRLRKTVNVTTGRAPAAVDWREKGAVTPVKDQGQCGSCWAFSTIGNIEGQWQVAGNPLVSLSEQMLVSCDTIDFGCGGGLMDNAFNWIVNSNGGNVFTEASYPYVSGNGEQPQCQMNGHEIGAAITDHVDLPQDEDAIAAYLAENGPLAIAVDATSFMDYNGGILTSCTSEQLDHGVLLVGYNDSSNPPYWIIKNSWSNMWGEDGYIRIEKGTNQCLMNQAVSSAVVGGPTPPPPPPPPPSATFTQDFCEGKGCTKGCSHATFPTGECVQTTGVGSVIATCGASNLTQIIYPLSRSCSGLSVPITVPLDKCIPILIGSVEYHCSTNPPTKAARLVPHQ

Structure (SMILES)	inhibition [1]	inhibition [2]	IC50 [3]	inhibition [4]	inhibition [5]	inhibition [6]	inhibition [7]	inhibition [8]	inhibition [9]	inhibition [10]	inhibition [11]	inhibition [12]	inhibition [13]	inhibition [14]	inhibition [15]	inhibition [16]	inhibition [17]	inhibition [18]	inhibition [19]	IC50 [20]
Cc1cc(Nc2ccc(C)c(Cl)c2)n2nc(C(F)(F)F)nc2n1	27.7%	57.8%	32 µM	5%	25%	4%	15%	23.9%	1%	47.2%	2%	16%	16%							
CC1(c2ccccc2)Nc2ccccc2-c2nc3ccccc3n21 (stereo unspecified)														5.2%	49.7%					
Cc1nc2ccccc2c(O)c1CC=C(Cl)Cl	43.4%	77.1%	32 µM	5%		11%		61.5%	2%	99.1%	4%					7%	3%	4%	3%	32 µM
COc1ccc(Br)cc1C1Nc2ccc3ccccc3c2C2=C1C(=O)CC(c1ccccc1)C2 (stereo unspecified)	27.6%	72.7%						7%		37.3%				50%	48.3%					
COc1ccc2sc(N(Cc3cccnc3)C(=O)c3ccc(C#N)cc3)nc2c1	50.7%	76.9%	32 µM	10%		7%		53%	21%	72.3%	9%									
CCOC(=O)c1c(C)n(-c2ccccc2)c2ccc(OC(=O)c3cc(OC)c(OC)c(OC)c3)cc12	38.5%	74.4%		4%		19%		36.8%	14%	51.7%	10%									
O=C1C2=C(Nc3ccccc3SC2c2ccccc2)c2ccccc21 (stereo unspecified)														0.3%	36.8%					
CCOc1cc(Cl)c(C(C)NC(=O)c2cccc(OC)c2)cc1OCC (stereo unspecified)														9.5%	36.3%					
CCOc1ccc(/C=C/c2nc(=O)c3ccccc3o2)cc1	32.7%	67%	32 µM	8%		3%		30.1%	0%	88.6%	10%					10%	15%	14%	0%	
FC(F)(F)c1cccc(CNC2CCN(CCc3ccccc3)CC2)c1	20.3%	70.8%		1%	7%	6%	14%	23.1%	8%	65.1%	0%	12%	22%							
